AF4-AF9 inh: MLL-AF4/AF9 protein interaction inhibition; inhibition, % at 10 µM; hit rate 0.47% among 350,000; AlphaScreen, biotin-AF4 peptide binding to FLAG-AF9;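 active means every replicate reaching a set inhibition limit, whatever the replicate mean, cut at about 25% in these data; inconclusive means mean inhibition reaches that limit but some replicates miss it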;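 further: 0% = plate neutral control median and 100% = total signal loss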
RAD54 inh: blocks human RAD54 Holliday junction branch migration | Q92698 | inhibition, % at 10.4 µM | hit rate 0.14% among 360,000 | FAM/BHQ fluorescence;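 active means mean normalized replicate activity at least 40 and at least half of replicates scoring 40 or more; inconclusive means only one of the two criteria met; inactive means mean below 40 and under half of replicates reaching 40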;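 further: 0% = median of neutral control wells and 100% = median of positive control wells; inhibitors cause a drop in the FAM fluorescence signal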
Target sequence (Q92698 whole entry, looked up): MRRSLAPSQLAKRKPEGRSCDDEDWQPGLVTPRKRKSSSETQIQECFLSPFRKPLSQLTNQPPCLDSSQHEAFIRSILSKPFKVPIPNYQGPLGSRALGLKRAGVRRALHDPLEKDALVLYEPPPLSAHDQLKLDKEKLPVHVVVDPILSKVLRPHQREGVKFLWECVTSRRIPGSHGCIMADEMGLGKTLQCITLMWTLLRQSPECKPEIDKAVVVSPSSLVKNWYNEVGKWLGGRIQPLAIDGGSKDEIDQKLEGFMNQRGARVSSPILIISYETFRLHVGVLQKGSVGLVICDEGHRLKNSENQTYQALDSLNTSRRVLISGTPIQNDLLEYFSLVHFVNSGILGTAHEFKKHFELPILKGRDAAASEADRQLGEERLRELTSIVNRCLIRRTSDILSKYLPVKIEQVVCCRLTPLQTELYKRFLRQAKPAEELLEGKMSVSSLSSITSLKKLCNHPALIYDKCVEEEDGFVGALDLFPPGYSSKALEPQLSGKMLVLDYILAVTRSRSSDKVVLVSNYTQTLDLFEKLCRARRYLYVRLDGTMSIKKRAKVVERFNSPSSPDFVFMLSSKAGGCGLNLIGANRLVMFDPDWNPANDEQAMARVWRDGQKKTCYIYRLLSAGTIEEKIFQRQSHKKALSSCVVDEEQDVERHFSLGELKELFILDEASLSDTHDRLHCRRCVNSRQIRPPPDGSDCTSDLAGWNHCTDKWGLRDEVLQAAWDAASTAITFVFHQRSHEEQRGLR
dFosB act-1: activators of mouse delta FosB homodimer; P13346; purified delta FosB, TAMRA-CDK5 oligo fluorescence polarization; percent of positive-control signal above neutral wells; hit rate 0.99% among 340,000; activation, % at 25 µM;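 active means mean activation above about 17%, with every replicate also reaching it, limit read from the data, passing the limit was not always enough; inconclusive means only one of the two conditions met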
RAD52 inh: RAD52 (human) annealing inhibition; inhibition, % at 18.7 µM; hit rate 0.46% among 360,000; recombinant RAD52 DNA annealing, FRET fluorescence; AID 651710;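 active means every replicate showing at least 50% inhibition; inconclusive means mean inhibition at least 50% but not in every replicate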
S100A4 inh HTS: blocks human S100A4 binding to myosin IIA peptide; inhibition, % at 10.7 µM; hit rate 0.14% among 360,000; P26447; S100A4/TAMRA-MyoIIA peptide fluorescence polarization;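 active means mean inhibition of at least 70% across replicates, with every replicate also reaching that level; inconclusive means mean inhibition reaches 70% but some replicates fall short; inactive means mean inhibition below 70%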
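Compound dosing: one dose per compound; test system: human S100A4 monomer with TAMRA-labelled myosin IIA peptide; probe or stimulus: TAMRA-labelled myosin IIA heavy-chain peptide probe, 5 nM; medium: HEPES buffer with Ca2+, pH 7.2; schedule: 5 min incubation before reading; benchmarks: neutral control DMSO, positive control TFP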
dFosB act-2: activators of mouse delta FosB homodimer DNA binding | shares compounds with dFosB act-1 | purified delta FosB, TAMRA-CDK5 oligo fluorescence polarization; normalised: neutral wells 0, positive control 100 | activation, % at 24.9 µM | 2,400 tested, under 10 active;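 active means highest replicate activation at or above 34% and every replicate reaching that threshold; inconclusive means meets only one of the two criteria; inactive means meets neither criterion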;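 further: higher polarization means more probe DNA bound by delta FosB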
Active calls of the source: *; i = inactive; ? = inconclusive; . = no result given. Compounds with a hit are over-represented: about 1.5% of the library has one in this group of screens.

SMILES	AF4-AF9 inh	RAD54 inh	dFosB act-1	RAD52 inh	S100A4 inh HTS	dFosB act-2
COCC(=O)N1CC2(CCN(S(C)(=O)=O)CC2)c2c(n(C)c3cc(OC)ccc23)[C@H]1CO	2	.	.	4	5	.
NS(=O)(=O)c1ccc(NC(=O)c2cc(Cl)ccc2Cl)cc1	-5	7	-1	1	5	.
Cc1cc(Br)cc(Br)c1OCC(=O)NNC(=O)CCC(=O)NCc1ccccc1	-1	-12	25*	-12	-3	1
O=C(CSc1nc2ccc(Cl)cc2[nH]1)NC1CCCc2ccccc21 (stereo unspecified)	0	.	19*	-14	-5	5
O=C(/C=C/c1ccc2c(c1)OCO2)Nc1ccc(Cl)cn1	-2	.	103*	2	10	-1
Cc1ccccc1CNC(=O)C1CCCN(c2nnc(C)c3c(C)n(-c4ccccc4)nc23)C1 (stereo unspecified)	2	0	18*	i	52	-4
COc1ccccc1NC(=O)Cn1nnc(C(=O)NCCc2ccccc2)c1N	.	4	40*	.	.	1
CC(C)C[C@H]1CNC(=S)N1CC1CCCN1C[C@H](CC(C)C)N1C[C@H](Cc2ccc(O)cc2)N(CC2CCCCCC2)C1=S (stereo partly specified)	2	9	23*	-5	-6	4
CCOC(=O)c1ccc(N=c2sc(C(=O)OC)cc(=O)n2-c2ccc(C(=O)OCC)cc2)cc1	6	8	2	-10	-4	.
Cc1ccc(S(=O)(=O)N(C)C[C@H]2OCCCC[C@H](C)Oc3ccc(NC(=O)CCC(F)(F)F)cc3C(=O)N([C@@H](C)CO)C[C@H]2C)cc1	-3	-8	.	-7	-5	.
CSc1ccccc1OCc1cc(C(=O)NCCn2nc(C)cc2C)no1	-2	-15	-9	-7	0	.
COc1nc(-c2cccc([N+](=O)[O-])c2)nc2ccccc12	1	12	.	-29	21	.
O=C(COc1ccccc1)N/N=C/c1ccc([N+](=O)[O-])o1	2	.	0	-15	2	.
Cc1ccc(Nc2nc(N)nc(CSc3nnc(-c4ccncc4)o3)n2)cc1	.	3	66*	.	.	1
O=C(c1ccc2c(c1)OCO2)N1C[C@@H]2N[C@H](C1)C2c1ccc(-c2cccnc2)cc1 (stereo partly specified)	-8	.	.	2	-6	.
Cc1cccc(S(=O)(=O)N2[C@@H]3CNC[C@H]2C3c2ccc(-c3cncnc3)cc2)c1 (stereo partly specified)	-4	.	.	2	-30	.
Cc1cc(C)nc(/N=C(\N)Nc2cccc(OCc3ccccc3)c2)n1	6	-1	4	49	-2	.
O=C(O)COc1ccc(NC(=O)c2ccc(NC(=O)c3ccco3)cc2)cc1	-4	0	0	-3	-1	.
CCOc1cc(/C=N/N=C(/N)c2nonc2N)cc(Br)c1OCc1ccc(Cl)cc1	.	.	34*	.	.	1
COc1ccc2c3c([nH]c2c1)[C@H](CO)N(C)CC31CN(C(=O)c2cccnc2)C1	-1	.	.	9	-41	.
COc1ccc(NC(=O)Cn2nnc(C(=O)NCCc3ccccc3)c2N)c(OC)c1	-4	3	10	-6	-6	.
Cc1ccc(CNC(=O)Cn2c(=O)n(-c3ccccc3)c(=O)c3sccc32)cc1	-20	.	21*	1	-4	-9
C=CCn1c(SCC(=O)NCc2ccc3c(c2)OCO3)nc2scc(-c3ccc(F)cc3)c2c1=O	.	8	45*	.	.	1
CNC[C@@H]1OCCCC[C@H](C)Oc2ccc(NC(=O)Nc3c(C)noc3C)cc2C(=O)N([C@@H](C)CO)C[C@@H]1C	0	4	.	-76	-6	.
CCC[C@H](CN[C@@H](CNC)[C@H](C)CC)NCCc1cc(C(F)(F)F)cc(C(F)(F)F)c1	-18	21	14	8	3	.
SMILES	AF4-AF9 inh	RAD54 inh	dFosB act-1	RAD52 inh	S100A4 inh HTS	dFosB act-2
O=C(Nc1cc(N2CCOCC2)ncn1)NC1(C(F)(F)F)Oc2ccccc2O1	.	-6	33*	.	.	-3
Cc1ccc(C)c(NC(=O)Cn2nnc(C(=O)NCc3ccco3)c2N)c1	-2	-2	30*	-13	2	-5
N#CNC(N)=Nc1cccc(Cl)c1	.	-14	22*	.	.	-7
COc1ccc(NC(=S)N(CCCN2CCC(C)CC2)Cc2cccs2)cc1Cl	4	2	-7	-20	-3	.
Cc1c(C(=O)OCC(=O)N2CC(=O)Nc3ccccc32)oc2ccc(Br)cc12	.	-2	70*	.	.	0
COc1cccc(CN2CC3(CCN(CC4CC4)CC3)c3c([nH]c4cc(OC)ccc34)[C@H]2CO)c1	3	.	.	.	.	.
CCOc1ccc(C(=O)/C=C/Nc2ccc(S(=O)(=O)N=C(N)N)cc2)cc1	.	.	34*	.	.	6
Cc1cc(OCc2nc(-c3ccc(NC(=O)c4cccnc4)cc3)no2)ccc1Cl	.	-4	78*	.	.	-1
COc1ccc(S(=O)(=O)N(C)C[C@H]2Oc3ccc(NC(=O)CCN4CCOCC4)cc3CC(=O)N([C@H](C)CO)C[C@H]2C)cc1	-2	-9	.	1	4	.
COc1ccc(C(=O)NNC(=O)c2ccncc2)cc1	.	1	-6	.	.	.
Cc1ccc2oc(-c3ccc(NC(=O)c4ccc5c(c4)OCO5)cc3)nc2c1	.	2	45*	.	.	2
CCOc1ccccc1NC(=O)c1cc(C(=O)c2cc(Br)ccc2O)coc1=N	-1	.	33*	-34	-2	4
Cc1ccc(-c2nc(NC(=O)CSc3nnc(C)s3)ns2)cc1	0	-1	27*	1	-2	-10
NS(=O)(=O)c1ccc(NC(=S)NC(=O)/C=C/c2cccs2)cc1	0	.	26*	-25	6	1
Clc1ccc(CN2CCCCCC2)cc1	-3	-16	2	-1	1	.
Cc1ccc(Nc2nc(N)nc(CSc3nc4ccccc4s3)n2)cc1	.	-2	53*	.	.	0
COc1ccc(Cc2nnc(NC(=O)c3cccc(F)c3)s2)cc1OC	-3	6	19*	-10	-4	2
C[C@@H]1CN([C@@H](C)CO)C(=O)c2cc(NC(=O)CCN3CCOCC3)ccc2O[C@@H]1CN(C)S(=O)(=O)c1ccc(Cl)cc1	0	1	.	0	-4	.
Cc1noc(C)c1NC(=O)N(C)C[C@H]1Oc2ncc(C#CC3CCCC3)cc2C(=O)N([C@@H](C)CO)C[C@@H]1C	-1	1	.	-8	-1	.
C[C@@H]1CN([C@H](C)CO)C(=O)c2cc(NS(=O)(=O)c3cn(C)cn3)ccc2O[C@@H]1CN(C)C(=O)NC1CCCCC1	-3	-19	.	3	-8	.
CCN(Cc1ccccc1)S(=O)(=O)c1ccc(C(=O)N(CCCN(C)C)c2nc3ccc(F)cc3s2)cc1	1	12	13	7	-2	.
